From article PMC3828798 (Journal of the American Heart Association: Cardiovascular …, 2013)

Molecular target: Recombinant angiotensin converting enzyme 2 (rACE2) (Homo sapiens, UniProt Q9BYF1)
Assay: ACE2 proteolysis assay of pyr‐1‐apelin‐13 and APLN analogues
Type: in vitro ADME
Settings: rACE2 in Tris buffer pH 8.0; HPLC coupled with MALDI‐TOF; Figures S8 and S9
In short: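 Quenched with 100 mmol/L EDTA pH 7.0. C18 reverse-phase HPLC, 10–45% acetonitrile/0.1% TFA, detection at 220 nm. Hydrolysis taken from substrate and product peak areas; masses confirmed by MALDI-TOF.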

Sequence of Recombinant angiotensin converting enzyme 2 (rACE2) (Q9BYF1 18-805): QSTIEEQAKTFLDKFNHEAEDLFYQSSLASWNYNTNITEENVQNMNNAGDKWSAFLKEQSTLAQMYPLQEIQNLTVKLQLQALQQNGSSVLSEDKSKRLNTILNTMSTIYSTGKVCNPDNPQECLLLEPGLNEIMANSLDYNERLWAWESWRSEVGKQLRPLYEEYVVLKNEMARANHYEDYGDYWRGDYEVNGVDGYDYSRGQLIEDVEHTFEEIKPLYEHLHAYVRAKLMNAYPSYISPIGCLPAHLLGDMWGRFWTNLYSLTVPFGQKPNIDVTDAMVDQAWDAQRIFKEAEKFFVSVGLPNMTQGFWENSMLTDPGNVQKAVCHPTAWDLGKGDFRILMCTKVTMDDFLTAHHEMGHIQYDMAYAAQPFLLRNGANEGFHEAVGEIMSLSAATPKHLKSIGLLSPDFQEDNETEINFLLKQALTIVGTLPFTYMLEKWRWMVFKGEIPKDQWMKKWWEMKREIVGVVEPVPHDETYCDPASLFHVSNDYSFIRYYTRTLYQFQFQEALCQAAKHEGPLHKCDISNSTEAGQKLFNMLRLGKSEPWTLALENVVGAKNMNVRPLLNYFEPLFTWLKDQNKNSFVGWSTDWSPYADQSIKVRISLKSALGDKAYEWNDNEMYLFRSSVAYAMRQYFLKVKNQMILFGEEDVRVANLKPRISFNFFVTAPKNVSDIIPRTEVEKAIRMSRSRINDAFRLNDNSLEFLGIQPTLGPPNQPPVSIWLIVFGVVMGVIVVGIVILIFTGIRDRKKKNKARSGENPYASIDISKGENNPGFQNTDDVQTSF

Substance: pyr‐1‐apelin‐13 (QRPRLSHKGPMPF; Apelin-13 N-terminal pyroglutamate; UniProt Q9ULZ1 65-77, looked up, fragment)
- susceptibility to ACE2‐mediated proteolysis (result in words): efficient ACE2‐mediated cleavage
